Assay outcomes from PubChem.
Shown is part of a subset that was picked to be rich in hits.
Cardio protect = protects H9c2 cardiomyocytes from peroxide injury. H2O2 injury protection, ATPLite, 2 h. 360,000 compounds, 0.63% hits. protection from H2O2 cell death, % at 20 µM. AID 588492;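 active = compounds giving at least 50% protection of heart cells from peroxide-induced death in the single-dose screen, raw or plate-pattern-corrected value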;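 also: 0% = DMSO wells with peroxide and 100% = DMSO wells without peroxide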
iPSC survival up = hiPSC single-cell survival enhancement; 360,000 compounds, 0.044% hits; ATPlite luminescence; 100% = ROCK inhibitor wells, 0% = DMSO; survival enhancement, % at 20 µM; in the data active = survival enhancement above about 18%;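 also: cells exposed to compounds for 16 hours before the ATP read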
CHOP inhibitor = blocks CHOP induction under ER stress. inhibition, % at 10 µM. 220,000 compounds, 3.8% hits. CHO-K1 CHOP-promoter luciferase, tunicamycin-induced, 15-18 h;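 active = compounds that reduced the stress-induced luciferase reporter signal by more than about 70% of percent inhibition, limit read from the data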;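 also: 0% = tunicamycin plus vehicle and 100% = wells without tunicamycin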
CHOP UPR activ = activators of apoptotic arm of unfolded protein response (CHOP) | 330,000 compounds, 0.34% hits | AID 449763 | activation, % at 10 µM | CHO-CHOP luciferase reporter, UPR activation, luminescence; percent of tunicamycin response over DMSO baseline;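 active = at 10 µM dose, activation of 40% or more, normalized to positive control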;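 also: 100% = tunicamycin at 10 µg/mL and 0% = DMSO alone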
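Test system: CHO CHOP reporter cells. Input: 500 CHO-CHOP cells per well. Medium: F12 with 10% FBS. Technique: luciferase luminescence. Measure: percent activation relative to tunicamycin control. Dosing: 10 µM compound, 0.5% DMSO. Timing: 16-18 h cell attachment, then 6 h compound exposure, 37 °C.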
XBP1 UPR activ = adaptive UPR (XBP1) activation. CHO-XBP1 luciferase reporter, IRE1-XBP1 UPR activation, luminescence; percent of tunicamycin response, DMSO as zero. activation, % at 20 µM. 330,000 compounds, 0.33% hits. AID 463104;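 active = versus positive control, 20 µM dose yields 30% or more activation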;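 also: 100% = tunicamycin at 10 µg/mL and 0% = DMSO only wells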
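Assay system: CHO-XBP1 luciferase reporter cells; Schedule: 6 h treatment, 37 °C; Detection: glow luminescence from Steady-Glo reagent; Benchmarks: high control tunicamycin 10 µg/mL final, low control DMSO vehicle only.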
An asterisk follows results filed as active; x = no result given.

SMILES	Cardio protect	iPSC survival up	CHOP inhibitor	CHOP UPR activ	XBP1 UPR activ
Cc1cc(C)n2nc(C(=O)N/N=C/c3c4ccccc4cc4ccccc34)nc2n1	64*	1	18	-1	1
COCCn1c(C)cc(/C=C2/NC(=O)N(c3cccc(Cl)c3)C2=O)c1C	-6	1	71*	3	2
Cc1ccc(C)c(S(=O)(=O)N(C(=O)c2ccncc2)c2ccc(OC(=O)c3ccncc3)cc2)c1	53*	0	-1	1	-1
Cc1ccc2[nH]c(=O)c(CN(Cc3ccco3)S(=O)(=O)c3c(C)ccc4nsnc34)cc2c1	50*	0	-1	-1	-3
CCCCCC(=O)N1C[C@@H](n2cc(COC(=O)c3ccccc3)nn2)[C@H](O)C[C@@H]1c1ccc(C)cc1	9	0	x	x	x
COc1cccc(S(=O)(=O)N(C)C[C@H]2OCc3cnnn3CCCC(=O)N([C@H](C)CO)C[C@@H]2C)c1	17	0	x	x	x
COc1ccc(-c2cn3cc(Cl)ccc3n2)cc1OC	3	-1	x	6	6
CCOc1ccc(-c2cc(CCCC(=O)NCCCOC)no2)cc1	-6	-2	68	-4	-5
CCOC(=O)CSC1=C(C#N)C(c2ccccc2OCC)C(C(=O)OCC)C(=O)N1 (stereo not given)	8	0	36	-1	-3
C=CC[n+]1c(-c2ccc(C)cc2)csc1Nc1c(C)n(C)n(-c2ccccc2)c1=O	-11	-1	28	-1	-2
CCOc1ccccc1NC(=O)Cn1nnc(-c2ccc(OCC)c(OCC)c2)n1	-7	-2	87*	-3	-3
COc1ccccc1Cc1nc(-c2ccc(Br)o2)no1	-10	0	35	5	1
CSCCC(NC(=O)c1ccccc1)C(=O)OCC(=O)NCc1ccco1 (stereo not given)	-14	0	x	0	1
Cc1ccc(N/N=C2\CC(=O)c3ccccc32)cc1Cl	x	x	18	49*	96*
COC(=O)C1=C(C)N=c2s/c(=C/c3ccoc3)c(=O)n2C1c1ccccc1 (stereo not given)	12	5	32	1	-1
CCCN1C(=O)/C(=C/c2c(NCCCOCC)nc3c(C)cccn3c2=O)SC1=S	3	0	76*	x	x
CCCCc1nc(NCC2CCCO2)c(C#N)c2c1COC(C)(C)C2 (stereo not given)	-2	12	86*	-2	-5
COC(=O)c1ccc(OCC(O)CN(CC(C)C)CC(C)C)cc1 (stereo not given)	-12	-2	87*	-2	-3
CC12CCC(C/C1=N/NC(=O)Nc1ccccc1)C2(C)C (stereo not given)	-2	0	90*	2	4
COc1ccc([C@H]2CC(=O)C[C@@H](CCn3nnc4ccccc43)O2)cc1	x	0	x	x	x
CC(C)COP(=O)(OCC(C)C)C(Nc1ccccc1)c1ccc(F)cc1 (stereo not given)	10	-1	75*	-1	-1
Cc1ccc(C(=O)CSc2nc3ccccc3c(=O)[nH]2)cc1C	12	-1	-9	0	1
CSc1nsc(NC(=O)Cc2ccccc2)n1	-4	-2	2	2	0
Cc1cccc(OCCCC(=O)O)c1C	2	-2	70*	0	0
COc1cc(OC)c2ccc(=O)oc2c1C(CC(=O)N1CCN(c2ccccc2)CC1)c1ccc2c(c1)OCO2 (stereo not given)	70*	2	7	3	2
SMILES	Cardio protect	iPSC survival up	CHOP inhibitor	CHOP UPR activ	XBP1 UPR activ
COc1ccc(C(=O)N(C)CCOc2ccc(Cl)cc2)cc1S(=O)(=O)N1CCCC1	-4	2	x	x	x
CN(CCOc1ccc(-c2ccn(S(=O)(=O)c3c(Cl)cccc3Cl)n2)cc1)c1ccccn1	-9	19*	23	-2	-1
N#C/C(=C\Nc1ccc2c(c1)OCCO2)c1nc2ccccc2[nH]1	82*	4	74*	3	7
Cc1cccc(OCCCC(=O)NNC(=O)c2ccncc2)c1	2	0	x	1	2
COc1cc2c3c(c1)c(C1=NC(=S)NC1=O)c(O)n3C(C)(C)C=C2C	6	1	39	0	0
COCC(=O)N(C)C[C@@H]1Oc2ncc(Br)cc2C(=O)N([C@@H](C)CO)C[C@H]1C	23	-2	x	x	x
O=C(N/N=C/c1ccc(F)cc1)c1cc(-c2ccc3c(c2)OCO3)n[nH]1	13	0	0	0	0
Cn1c(=O)c2c(SCc3ccccn3)nc(CC(C)(C)C)nc2n(C)c1=O	3	-3	74*	1	4
CCOC(=O)C1=C(CC)Nc2ccccc2N=C1NC(=O)c1ccc(S(=O)(=O)N(C)C)cc1	81*	4	21	-3	-4
CCOC(=O)C1(C)CCCN1C(=O)c1snnc1C (stereo not given)	6	-1	x	x	x
C=C(C)COc1ccc2c3c(c(=O)oc2c1OCC(=C)C)CCC3	-11	2	73*	2	-1
N#C/C(C(=O)N1CCCC1)=C1/N=C(N)c2ccccc21	0	6	-2	-1	0
Cc1sc2ncnc(SCc3ccco3)c2c1C	-12	9	71*	-1	-2
COc1cccc(-c2nnc3sc(-c4ccccc4)nn23)c1	8	6	-29	1	2
O=C(N/N=C\c1ccccn1)c1ccccc1O	36	-2	2	8	0
CCCc1cc(-c2n[nH]c(C)c2-c2ccc(C(=O)OCC)o2)c(O)cc1O	-12	-2	71*	1	-1
Cc1cc(N2CCN(c3ccccc3)CC2)nc(-c2ccccc2O)n1	-7	2	-1	0	-2
COc1ccc2nc3c(cc2c1)c(NC(=O)C1CCCO1)nn3CC(C)C (stereo not given)	98*	-2	24	2	0
Cc1ccc(Cn2c(=O)cc(C(=O)O)c3ccccc32)cc1	-1	2	19	0	-2
C=CCn1c(-c2csc(-c3ccc(Cl)cc3)n2)n[nH]c1=S	-2	-2	72*	-1	3
C/C(=N\NC(=O)Nc1ccccc1)c1ccc2ccccc2c1	-8	-1	80*	-3	0
CC(=O)Nc1ccc(S(=O)(=O)N(Cc2ccco2)Cc2cc3ccccc3[nH]c2=O)cc1	58*	1	x	-1	-7
O=C(c1cc(COc2ccc(F)cc2Cl)on1)N1CCN(c2cnccn2)CC1	1	0	x	1	-5
O=C(NNc1nc(Nc2ccccc2)nc(N2CCOCC2)n1)Nc1ccc(Cl)cc1	6	-3	95*	1	-4
O=C(Nc1ccc(Cl)cc1Cl)c1cc2ccccc2o1	-9	0	x	5	-1
NC(=O)c1nsc(C(=O)N(c2ccccc2F)C(C(=O)NCc2ccccc2)c2ccc(O)cc2)c1N (stereo not given)	51*	1	x	3	1
Cc1ccccc1N(CC(=O)N1CCN(Cc2ccccc2)CC1)S(C)(=O)=O	-1	-1	x	x	x
Cc1ccc(S(=O)(=O)/N=C2\C=C(NS(=O)(=O)c3ccccc3)C(=O)c3ccccc32)c(C)c1	0	0	x	x	x
